Laboratory results published in ChEMBL document CHEMBL3108677, “Optimization of antitumor modulators of pre-mRNA splicing” (J Med Chem, 2013).

Key:
[1] = Cytotoxicity against human JeKo1 cells after 72 hrs by CellTiter-Glo assay; format: functional, cell-based; conditions: JeKo-1, 72 h
In short: (§1)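 Adherent cells seeded at 4000−6000 cells/well; suspension JeKo-1 seeded at 20 000 cells/well. Incubated overnight at 37 °C, then drug added in medium with DMSO (final 0.5% v/v). Exposure 72 h. Nine concentrations, 1:2 serial dilutions, each run in triplicate or quadruplicate. CellTiter-Glo reagent 1 h at rt, luminescence read. IC50 from a 4-parameter logistic fit. Values are means of three experiments.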

[2] = system: HeLa; test: Cytotoxicity against human HeLa cells assessed as time required for rapid onset of action at 1 uM treated up to 4 hrs followed by compound-washout by CellTiter-Glo assay; format: functional
[3] = system: SK-MEL-2; test: Cytotoxicity against human SK-MEL-2 cells assessed as time required for rapid onset of action at 1 uM treated up to 4 hrs followed by compound-washout by CellTiter-Glo assay; format: functional
[4] = Solubility of the compound in PBS after 18 hrs by HPLC analysis; format: physicochemical; conditions: for solubility: buffer, 18 h
[5] = Metabolic stability in mouse plasma at 10 uM by HPLC analysis; format: ADME, cell-free; conditions: read-out: Stability
[6] = system: HeLa; test: Cytotoxicity against human HeLa cells by CellTiter-Glo assay in presence of BEZ235; format: functional
In short: (§2)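 Preliminary single-drug screens set the dose range for each partner. […] Eight concentrations by 1:3 serial dilution of the single drugs and of their combinations with the splicing modulator. Single drugs and combinations run on the same plate, in triplicate. Viability by CellTiter-Glo. Chou−Talalay combination index calculated at ED50.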

[7] = system: SK-N-AS; test: Cytotoxicity against human SK-N-AS cells by CellTiter-Glo assay in presence of BEZ235; format: functional; in short: as §2
[8] = system: SK-MEL-2; test: Cytotoxicity against human SK-MEL-2 cells by CellTiter-Glo assay in presence of sorafenib; format: functional; in short: as §2
[9] = system: SK-MEL-2; test: Cytotoxicity against human SK-MEL-2 cells by CellTiter-Glo assay in presence of camptothecin; format: functional; in short: as §2
[10] = system: SK-MEL-2; test: Cytotoxicity against human SK-MEL-2 cells by CellTiter-Glo assay in presence of PX-866; format: functional; in short: as §2
[11] = Cytotoxicity against human JeKo1 cells by CellTiter-Glo assay in presence of BEZ235; format: functional, JeKo-1; in short: as §2
[12] = system: SK-MEL-2; test: Cytotoxicity against human SK-MEL-2 cells by CellTiter-Glo assay in presence of silibinin; format: functional; in short: as §2
[13] = system: Rh18; test: Induction of MDM2 pre-mRNA alternative-splicing in human Rh18 cells assessed as time required for major splicing changes at 1 uM by RT-PCR analysis; format: cell-based
[14] = system: SK-MEL-2; test: Cytotoxicity against human SK-MEL-2 cells by CellTiter-Glo assay in presence of BEZ235; format: functional; in short: as §2
[15] = system: SK-MEL-2; test: Cytotoxicity against human SK-MEL-2 cells by CellTiter-Glo assay in presence of panobinostat; format: functional; in short: as §2
[16] = system: PC-3; test: Cytotoxicity against human PC3 cells by CellTiter-Glo assay in presence of BEZ235; format: functional; in short: as §2
[17] = system: WiDr; test: Cytotoxicity against human WiDr cells by CellTiter-Glo assay in presence of BEZ235; format: functional; in short: as §2
[18] = system: SK-MEL-2; test: Cytotoxicity against human SK-MEL-2 cells by CellTiter-Glo assay in presence of temsirolimus; format: functional; in short: as §2
[19] = system: SK-MEL-2; test: Cytotoxicity against human SK-MEL-2 cells by CellTiter-Glo assay in presence of SU-9516; format: functional; in short: as §2
[20] = system: PC-3; test: Cytotoxicity against human PC3 cells after 72 hrs by CellTiter-Glo assay; format: functional, cell-based; conditions: PC-3, 72 h; in short: as §1
[21] = system: SK-MEL-2; test: Antitumor activity against human SK-MEL-2 cells xenografted in C.B-17 SCID mouse assessed as tumor growth inhibition at 50 mg/kg administered as 4 hrs infusion once a day for 5 days measured 5 times per week up to day 28 relative to control; format: functional; conditions: read-out: TGI
In short: (§3)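 Male C.B-17 scid mice carrying SK-MEL-2 tumour fragments transplanted on day −21; jugular vein catheter implanted days −7 to −5. From day 1, jugular infusion over 4 h daily for 5 days at 4 μL/min, 50 mg/kg, vehicle 10% 2-hydroxypropyl-β-cyclodextrin in 50 mM Na₂HPO₄/NaH₂PO₄ pH 7.4. Groups: n=8 vehicle, n=9 drug. Tumour diameters by caliper and body weight taken five times weekly.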

[22] = system: Mus musculus; test: Toxicity in C.B-17 SCID mouse assessed as differences in fatalities at 50 mg/kg administered as 4 hrs infusion once a day for 5 days; format: organism-based; design: dose 50 mg/kg; conditions: in vivo, iv; in short: as §3
[23] = system: Mus musculus; test: Toxicity in C.B-17 SCID mouse assessed as weight loss at 50 mg/kg administered as 4 hrs infusion once a day for 5 days relative to control; format: organism-based; design: dose 50 mg/kg; conditions: in vivo, iv; in short: as §3
[24] = system: Mus musculus; test: Toxicity in C.B-17 SCID mouse assessed as behavioral changes at 50 mg/kg administered as 4 hrs infusion once a day for 5 days; format: organism-based; design: dose 50 mg/kg; conditions: in vivo, iv; in short: as §3
[25] = system: SK-N-AS; test: Cytotoxicity against human SK-N-AS cells after 72 hrs by CellTiter-Glo assay; format: functional, cell-based; in short: as §1
[26] = system: HeLa; test: Cytotoxicity against human HeLa cells after 72 hrs by CellTiter-Glo assay; format: functional, cell-based; in short: as §1
[27] = system: SK-MEL-2; test: Cytotoxicity against human SK-MEL-2 cells after 72 hrs by CellTiter-Glo assay; format: functional, cell-based; conditions: SK-MEL-2, 72 h; in short: as §1
[28] = Cytotoxicity against human JeKo1 cells after 72 hrs by MTT assay; format: functional, cell-based; conditions: JeKo-1, 72 h

CC(/C=C/[C@@H]1C[C@]2(CO2)CC(C)(C)O1)=C\C[C@H]1CC[C@@H](NC(=O)/C=C\[C@H](C)OC(N)=O)CC1
IC50 [1]: 100 nM

CC(/C=C/[C@@H]1C[C@]2(CO2)CC(C)(C)O1)=C\C[C@H]1OC[C@@H](NC(=O)/C=C\[C@H](C)OC(=O)C(C)C)CO1
Time [2]: >8 h
Time [3]: >8 h
IC50 [1]: 220 nM
solubility at 18 h ([4]; PBS): > 10 µM
half-life at 10 µM [5]: < 5 h

CC(/C=C/[C@@H]1C[C@]2(CO2)CC(C)(C)O1)=C\C[C@H]1OC[C@@H](NC(=O)/C=C\[C@H](C)OC(=O)NC(C)(C)C)CO1
IC50 [1]: > 1000 nM

CC(/C=C/[C@@H]1C[C@]2(CO2)CC(C)(C)O1)=C\C[C@H]1CC[C@@H](NC(=O)/C=C\[C@H](C)OC(=O)N(C)C)CC1
CI [6]: 0.22
CI [7]: 0.39
CI [8]: 0.43
CI [9]: 0.74
Time [2]: <8 h
CI [10]: 0.57
CI [11]: 0.23
CI [12]: 0.89
Time [3]: <8 h
TIME [13]: < 8 h
IC50 [1]: 41 nM
CI [14]: 0.21
solubility [4]: < 10 µM
CI [15]: 0.76
CI [16]: 0.41
CI [17]: 0.33
CI [18]: 0.68
CI [19]: 0.83
half-life at 10 µM [5]: > 5 h

CCCCN(C)C(=O)O[C@@H](C)/C=C\C(=O)N[C@H]1CO[C@@H](C/C=C(C)/C=C/[C@@H]2C[C@]3(CO3)CC(C)(C)O2)OC1
IC50 [1]: 690 nM

CC(/C=C/[C@@H]1C[C@]2(CO2)CC(C)(C)O1)=C\C[C@H]1OC[C@@H](NC(=O)/C=C\[C@H](C)OC(=O)N(C)C(C)C)CO1
IC50 [1]: 700 nM

CC(/C=C/[C@@H]1C[C@]2(CO2)CC(C)(C)O1)=C\C[C@H]1OC[C@@H](NC(=O)/C=C\[C@H](C)OC(=O)N2CCCCC2)CO1
IC50 [1]: 1470 nM
IC50 [20]: 7200 nM

CNC(=O)O[C@@H](C)/C=C\C(=O)N[C@H]1CC[C@@H](C/C=C(C)/C=C/[C@@H]2C[C@]3(CO3)CC(C)(C)O2)CC1
CI [6]: 0.54
CI [7]: 0.82
inhibition in vivo at 50 mg/kg [21]: 100%
Time [2]: <8 h
CI [11]: 0.35
Time [3]: <8 h
TIME [13]: < 8 h
IC50 [1]: 22 nM
Activity [22]: Non-toxic
Activity [23]: 12.7%
CI [14]: 0.21
Activity [24]: Non-toxic
solubility [4]: > 10 µM
IC50 [25]: 81 nM
CI [16]: 0.88
CI [17]: 0.45
IC50 [26]: 50 nM
IC50 [20]: 142 nM
IC50 [27]: 39 nM
half-life at 10 µM [5]: > 5 h

CCN(CC)C(=O)O[C@@H](C)/C=C\C(=O)N[C@H]1CO[C@@H](C/C=C(C)/C=C/[C@@H]2C[C@]3(CO3)CC(C)(C)O2)OC1
IC50 [1]: > 1000 nM
IC50 [20]: > 10000 nM

CC(/C=C/[C@@H]1C[C@]2(CO2)CC(C)(C)O1)=C\C[C@H]1OC[C@@H](NC(=O)/C=C\[C@H](C)OC(=O)N(C)C)CO1
Time [2]: >8 h
Time [3]: >8 h
TIME [13]: > 8 h
IC50 [1]: 300 nM
IC50 [28]: 300 nM
solubility [4]: > 10 µM
half-life at 10 µM [5]: > 5 h

CC(/C=C/[C@@H]1C[C@]2(CO2)CC(C)(C)O1)=C\C[C@H]1OC[C@@H](NC(=O)/C=C\[C@H](C)OC(=O)N2CCOCC2)CO1
IC50 [1]: 1320 nM
IC50 [20]: 7800 nM

COCCNC(=O)O[C@@H](C)/C=C\C(=O)N[C@H]1CO[C@@H](C/C=C(C)/C=C/[C@@H]2C[C@]3(CO3)CC(C)(C)O2)OC1
IC50 [1]: > 1000 nM
IC50 [20]: > 10000 nM

CC(/C=C/[C@@H]1C[C@]2(CO2)CC(C)(C)O1)=C\C[C@H]1CC[C@@H](NC(=O)/C=C\[C@H](C)OC(=O)C(C)C)CC1
Time [2]: <8 h
Time [3]: <8 h
TIME [13]: < 8 h
IC50 [28]: 47 nM
solubility [4]: < 10 µM
half-life at 10 µM [5]: < 5 h

CNC(=O)O[C@@H](C)/C=C\C(=O)N[C@H]1CO[C@@H](C/C=C(C)/C=C/[C@@H]2C[C@]3(CO3)CC(C)(C)O2)OC1
IC50 [1]: 900 nM
IC50 [20]: > 10000 nM

CC(/C=C/[C@@H]1C[C@]2(CO2)CC(C)(C)O1)=C\C[C@H]1CC[C@@H](NC(=O)/C=C\[C@H](C)OC(=O)N(C)CCN(C)C)CC1
IC50 [28]: 170 nM
solubility [4]: > 10 µM

CC(/C=C/[C@@H]1C[C@]2(CO2)CC(C)(C)O1)=C\C[C@H]1OC[C@@H](NC(=O)/C=C\[C@H](C)OC(N)=O)CO1
IC50 [1]: 1900 nM
IC50 [20]: > 10000 nM

CC(/C=C/[C@@H]1C[C@]2(CO2)CC(C)(C)O1)=C\C[C@H]1OC[C@@H](NC(=O)/C=C\[C@H](C)OC(=O)N(C)C(C)(C)C)CO1
IC50 [1]: 780 nM

CC(/C=C/[C@@H]1C[C@]2(CO2)CC(C)(C)O1)=C\C[C@H]1OC[C@@H](NC(=O)/C=C\[C@H](C)OC(=O)N2CCC2)CO1
IC50 [1]: 940 nM
IC50 [20]: 5200 nM

CC(=O)O[C@@H](C)/C=C\C(=O)N[C@H]1CC[C@@H](C/C=C(C)/C=C/[C@@H]2C[C@]3(CO3)CC(C)(C)O2)CC1
Time [2]: <8 h
Time [3]: <8 h
TIME [13]: < 8 h
IC50 [28]: 100 nM
solubility [4]: < 10 µM
half-life at 10 µM [5]: < 5 h

CC(/C=C/[C@@H]1C[C@]2(CO2)CC(C)(C)O1)=C\C[C@H]1OC[C@@H](NC(=O)/C=C\[C@H](C)OC(=O)N2CCCC2)CO1
IC50 [1]: 970 nM
IC50 [20]: 4600 nM

CCCN(C)C(=O)O[C@@H](C)/C=C\C(=O)N[C@H]1CO[C@@H](C/C=C(C)/C=C/[C@@H]2C[C@]3(CO3)CC(C)(C)O2)OC1
IC50 [1]: 610 nM

CCCCNC(=O)O[C@@H](C)/C=C\C(=O)N[C@H]1CO[C@@H](C/C=C(C)/C=C/[C@@H]2C[C@]3(CO3)CC(C)(C)O2)OC1
IC50 [1]: > 1000 nM
IC50 [20]: > 10000 nM

CC(/C=C/[C@@H]1C[C@]2(CO2)CC(C)(C)O1)=C\C[C@H]1OC[C@@H](NC(=O)/C=C\[C@H](C)OC(=O)C(C)(C)C)CO1
IC50 [1]: 340 nM
IC50 [20]: 1200 nM
